One block for each compound: values may come before it. Active and inactive are the calls of the source. The calls are words filed in the database; no cut-off is given here. Where a SMILES comes first, the peptide text is derived from it. [ ]: non-standard residue; d: D form. N(4-MeOBn)Gly = COc1ccc(CNCC(=O)O)cc1; NMeY = CN[C@@H](Cc1ccc(O)cc1)C(=O)O; Gly(N-CH2CH2OH) = O=C(O)CNCCO; NMeK = CN[C@@H](CCCCN)C(=O)O; Nlys = NCCCCNCC(=O)O
Legend:
[1] = target: T1, 20S proteasome (Homo sapiens) (UniProt P49721+P20618+P28074+P28062+P28065+P28072+P25786+P25787+P25788+P25789+P28066+P60900+O14818+Q8TAA3+P40306+A5LHX3+P49720+P28070+Q99436); assay: Activation of human erythrocyte-derived 20S proteasome using Dabcyl-EDANS as FRET-type substrate at 1.0 to 50 uM measured every two mins for 60 mins by fluorescence based analysis; format: cell-based; conditions: filed as activator, dose 1-50 µM
In short: (§1)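 Latent human 20S proteasome (0.002 mg/mL, 2.8 nM) in 50 mM Tris/HCl pH 8.0 with 2% DMSO. AMC substrates at 100 μM final (ex 380/em 460 nm); Dabcyl-EDANS at 15 μM final (ex 335/em 493 nm). Modulators at 1.0–50 μM; TAT- or 6R-containing constructs at 0.5–10 μM. Read every 2 min for 60 min at 37 °C. Activity relative to DMSO-treated proteasome (100%). ≥3 independent replicates.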

[2] = target: T1, 20S proteasome (Homo sapiens); assay: Activation of human erythrocyte-derived 20S proteasome chymotrypsin-like activity using Suc-LLVY-AMC as substrate at 1.0 to 50 uM measured every two mins for 60 mins by fluorescence based analysis; conditions: filed as activator, dose 1-50 µM
[3] = target: T1, 20S proteasome (Homo sapiens); assay: Activation of human erythrocyte-derived 20S proteasome chymotrypsin-like activity using succinyl-LeuLeuValTyr-AMC as substrate assessed as fold increase in activity incubated for 1 hr by fluorescence based analysis relative to control; conditions: filed as activator
In short: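 h20S proteasome 0.002 mg/mL (2.8 nM) in 50 mM Tris/HCl pH 8.0, 2% DMSO final. Suc-LLVY-AMC 100 μM final. Modulators 1.0–50 μM (TAT/6R constructs 0.5–10 μM). AMC fluorescence ex 380/em 460 nm read every 2 min for 60 min at 37 °C. Activity relative to DMSO-treated latent proteasome (100%); ≥3 replicates.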

[4] = target: T1, 20S proteasome (Homo sapiens); assay: Activation of human erythrocyte-derived 20S proteasome chymotrypsin-like activity using Suc-LLVY-AMC as substrate at 1 uM measured every two mins for 60 mins by fluorescence based analysis; conditions: filed as activator; in short: as §1
[5] = target: T1, 20S proteasome (Homo sapiens); assay: Activation of human erythrocyte-derived 20S proteasome chymotrypsin-like activity using Suc-LLVY-AMC as substrate at higher concentration measured every two mins for 60 mins by fluorescence based analysis; conditions: filed as activator; in short: as §1
[6] = target: T1, 20S proteasome (Homo sapiens); assay: Activation of human erythrocyte-derived 20S proteasome chymotrypsin-like activity using Suc-LLVY-AMC as substrate at lower concentration measured every two mins for 60 mins by fluorescence based analysis; conditions: filed as activator; in short: as §1
[7] = target: T1, 20S proteasome (Homo sapiens); assay: Activation of human erythrocyte-derived 20S proteasome using Dabcyl-EDANS as FRET-type substrate at lower concentration measured every two mins for 60 mins by fluorescence based analysis; format: cell-based; conditions: filed as activator; in short: as §1
[8] = Proteolytic stability of compound in human plasma assessed as protease-mediated degradation by measuring compound remaining at 200 uM incubated for 30 mins by UHPLC analysis; format: ADME, cell-free; conditions: read-out: Stability
In short: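 Compound (200 μM final, dissolved in water) incubated in human serum at 37 °C for 30 min. Samples every 5 min quenched 1:1 with 6% TCA and centrifuged. Supernatant analysed by UHPLC (UV 223 nm) for intact compound; cleavage sites identified by MS.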

[9] = Permeability of compound in PBS incubated for 22 hrs by PAMPA-BBB assay; format: ADME
In short: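 PAMPA-BBB with a 2% porcine brain lipid membrane. Compounds were diluted from 10 mM aqueous stocks to 500 μM in 0.1 M PBS containing 5% DMSO and incubated 22 h at 37 °C with shaking at 250 rpm. Read-out was fluorescence after reaction with 0.02% fluorescamine (absorbance at 290 nm for propranolol). Pe calculated as linear permeation velocity. Three biological replicates.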

[10] = target: T1, 20S proteasome (Homo sapiens); assay: Activation of human erythrocyte-derived 20S proteasome trypsin-like activity using Boc-LRR-AMC as substrate at lower concentration measured every two mins for 60 mins by fluorescence based analysis; conditions: filed as activator; in short: as §1
[11] = target: T1, 20S proteasome (Homo sapiens); assay: Activation of human erythrocyte-derived 20S proteasome caspase-like activity using Z-LLE-AMC as substrate at lower concentration measured every two mins for 60 mins by fluorescence based analysis; conditions: filed as activator; in short: as §1
[12] = target: T1, 20S proteasome (Homo sapiens); assay: Activation of human erythrocyte-derived 20S proteasome chymotrypsin-like activity using Suc-LLVY-AMC as substrate assessed as fold increase in activity at 1.0 to 50 uM measured every two mins for 60 mins by fluorescence based analysis relative to control; conditions: filed as activator, dose 1-50 µM; in short: as §1
[13] = target: T1, 20S proteasome (Homo sapiens); assay: Activation of human erythrocyte-derived 20S proteasome using Dabcyl-EDANS as FRET-type substrate assessed as fold increase in activity at 1.0 to 50 uM measured every two mins for 60 mins by fluorescence based analysis relative to control; format: cell-based; conditions: filed as activator, dose 1-50 µM; in short: as §1

Compound: C[C@@H](O)[C@H](NC(=O)[C@H](Cc1ccccc1)NC(=O)[C@H](Cc1ccc(O)cc1)NC(=O)CNCCCCN)C(=O)NCC(=O)N[C@@H](CO)C(=O)N[C@@H](CCCCN)C(=O)N[C@@H](CC(=O)O)C(=O)N[C@@H](Cc1c[nH]c2ccccc12)C(=O)N[C@@H](CCCNC(=N)N)C(=O)N(CCO)CC(=O)N[C@@H](Cc1ccc(O)cc1)C(=O)N[C@@H](Cc1ccc(O)cc1)C(=O)N[C@@H](CO)C(=O)O (H-[Nlys]YFTGSKDWR[Gly(N-CH2CH2OH)]YYS-OH)
Activity [1]: Active
Activity [2]: Active; Lower Capacity Of Activation Is Observed

Compound: N=C(N)NCCC[C@H](NC(=O)CN)C(=O)N[C@@H](CCCCN)C(=O)N[C@@H](CCCCN)C(=O)N[C@@H](CCCNC(=N)N)C(=O)N[C@@H](CCCNC(=N)N)C(=O)N[C@@H](CCC(N)=O)C(=O)N1Cc2ccccc2CC1C(=O)N1[C@@H](C(=O)N[C@@H](CCCNC(=N)N)C(=O)N2CCC[C@H]2C(=O)N[C@@H](CO)C(=O)O)C[C@@H]2CCCC[C@@H]21 (some centres not stated)
fold change (FC) [3]: 8

Compound: C[C@@H](O)[C@H](NC(=O)[C@H](Cc1ccccc1)NC(=O)[C@H](Cc1ccc(O)cc1)NC(=O)CNCCCCN)C(=O)NCC(=O)N[C@@H](CO)C(=O)N[C@@H](CCCCN)C(=O)N[C@@H](CC(=O)O)C(=O)N[C@@H](Cc1c[nH]c2ccccc12)C(=O)N[C@@H](CCCNC(=N)N)C(=O)N[C@@H](CO)C(=O)N[C@@H](Cc1ccc(O)cc1)C(=O)N[C@@H](Cc1ccc(O)cc1)C(=O)N[C@@H](CO)C(=O)O (H-[Nlys]YFTGSKDWRSYYS-OH)
permeability [9]: Impermeable

Compound: C[C@@H](O)[C@H](NC(=O)[C@H](Cc1ccccc1)NC(=O)[C@H](Cc1ccc(O)cc1)NC(=O)CNCCCCN)C(=O)NCC(=O)N[C@@H](CO)C(=O)N[C@@H](CCCCN)C(=O)N[C@@H](CC(=O)O)C(=O)N[C@@H](Cc1ccc(O)cc1)C(=O)N[C@@H](CCCNC(=N)N)C(=O)N[C@@H](CCCNC(=N)N)C(=O)N[C@@H](Cc1ccc(O)cc1)C(=O)N[C@@H](Cc1ccc(O)cc1)C(=O)N[C@@H](CO)C(=O)O (H-[Nlys]YFTGSKDYRRYYS-OH)
Activity [1]: Active
Activity [6]: Active
Activity [7]: Active

Compound: CN[C@@H](CCCCN)C(=O)N(C)[C@@H](Cc1ccc(O)cc1)C(=O)N[C@@H](Cc1ccccc1)C(=O)N[C@H](C(=O)NCC(=O)N[C@@H](CO)C(=O)N[C@@H](CCCCN)C(=O)N[C@@H](CC(=O)O)C(=O)N[C@@H](Cc1c[nH]c2ccccc12)C(=O)N[C@@H](CCCNC(=N)N)C(=O)N[C@@H](CO)C(=O)N[C@@H](Cc1ccc(O)cc1)C(=O)N[C@@H](Cc1ccc(O)cc1)C(=O)N[C@@H](CO)C(=O)O)[C@@H](C)O (H-[NMeK][NMeY]FTGSKDWRSYYS-OH)
Activity [1]: Active

Compound: C[C@@H](O)[C@H](NC(=O)[C@H](Cc1ccccc1)NC(=O)[C@H](Cc1ccc(O)cc1)NC(=O)[C@@H](N)CCCCN)C(=O)NCC(=O)N[C@@H](CO)C(=O)N[C@@H](CCCCN)C(=O)N[C@@H](CC(=O)O)C(=O)N[C@@H](Cc1c[nH]c2ccccc12)C(=O)N[C@@H](CCCNC(=N)N)C(=O)N(CCO)CC(=O)N[C@@H](Cc1ccc(O)cc1)C(=O)N[C@@H](Cc1ccc(O)cc1)C(=O)N[C@@H](CO)C(=O)O (H-KYFTGSKDWR[Gly(N-CH2CH2OH)]YYS-OH)
Activity [1]: Active
Activity [2]: Active; Lower Capacity Of Activation Is Observed

Compound: COc1ccc(CN(CC(=O)N[C@@H](Cc2ccccc2)C(=O)N[C@H](C(=O)NCC(=O)N[C@@H](CO)C(=O)N[C@@H](CCCCN)C(=O)N[C@@H](CC(=O)O)C(=O)N[C@@H](Cc2ccc(O)cc2)C(=O)N[C@@H](CCCNC(=N)N)C(=O)N[C@@H](CCCNC(=N)N)C(=O)N[C@@H](Cc2ccc(O)cc2)C(=O)N[C@@H](Cc2ccc(O)cc2)C(=O)N[C@@H](CO)C(=O)O)[C@@H](C)O)C(=O)[C@@H](N)CCCCN)cc1 (H-K[N(4-MeOBn)Gly]FTGSKDYRRYYS-OH)
Activity [4]: Moderate_effect

Compound: C[C@@H](O)[C@H](NC(=O)[C@H](Cc1ccccc1)NC(=O)[C@H](Cc1ccc(O)cc1)NC(=O)[C@@H](N)CCCCN)C(=O)NCC(=O)N[C@@H](CO)C(=O)N(CCCCN)CC(=O)N[C@@H](CC(=O)O)C(=O)N[C@@H](Cc1ccc(O)cc1)C(=O)N[C@@H](CCCNC(=N)N)C(=O)N[C@@H](CCCNC(=N)N)C(=O)N[C@@H](Cc1ccc(O)cc1)C(=O)N[C@@H](Cc1ccc(O)cc1)C(=O)N[C@@H](CO)C(=O)O (H-KYFTGS[Nlys]DYRRYYS-OH)
Activity [5]: Active

Compound: H-KYFTGSKDWRSYYS-OH
fold change (FC) [12]: 8
fold change (FC) [13]: 12
remaining at 0.5 h, 200 µM [8]: ≤ 10%

Compound: COc1ccc(CN(CC(=O)N[C@@H](CCCNC(=N)N)C(=O)N[C@@H](CCCNC(=N)N)C(=O)N[C@@H](Cc2ccc(O)cc2)C(=O)N[C@@H](Cc2ccc(O)cc2)C(=O)N[C@@H](CO)C(=O)O)C(=O)[C@H](CC(=O)O)NC(=O)[C@H](CCCCN)NC(=O)[C@H](CO)NC(=O)CNC(=O)[C@@H](NC(=O)[C@H](Cc2ccccc2)NC(=O)[C@H](Cc2ccc(O)cc2)NC(=O)[C@@H](N)CCCCN)[C@@H](C)O)cc1 (H-KYFTGSKD[N(4-MeOBn)Gly]RRYYS-OH)
Activity [10]: Weak_effect
Activity [1]: Active
Activity [6]: Active
Activity [7]: Active
Activity [11]: Weak_effect
remaining at 0.5 h, 200 µM [8]: < 30%

More lines, now with the values ahead:

fold change (FC) [3]: 10
Compound: NCCCC[C@H](NC(=O)[C@H](CCCCN)NC(=O)[C@@H](N)CCCCN)C(=O)Nc1cc(NC(=O)[C@H](CCCCN)NC(=O)[C@H](CCCCN)NC(=O)[C@@H](N)CCCCN)cc(NC(=O)[C@H](CCCCN)NC(=O)[C@H](CCCCN)NC(=O)[C@@H](N)CCCCN)c1

Activity [4]: Moderate_effect
Activity [5]: Active
Compound: C[C@@H](O)[C@H](NC(=O)[C@H](Cc1ccccc1)NC(=O)[C@H](Cc1ccc(O)cc1)NC(=O)CNCCCCN)C(=O)NCC(=O)N[C@@H](CO)C(=O)N(CCCCN)CC(=O)N[C@@H](CC(=O)O)C(=O)N[C@@H](Cc1ccc(O)cc1)C(=O)N[C@@H](CCCNC(=N)N)C(=O)N[C@@H](CCCNC(=N)N)C(=O)N[C@@H](Cc1ccc(O)cc1)C(=O)N[C@@H](Cc1ccc(O)cc1)C(=O)N[C@@H](CO)C(=O)O (H-[Nlys]YFTGS[Nlys]DYRRYYS-OH)

Activity [6]: Active
Activity [7]: Active
remaining at 0.5 h, 200 µM [8]: ≤ 10%
Compound: H-KYFTGSKDYRRYYS-OH

Activity [10]: Weak_effect
Activity [1]: Active
Activity [6]: Active
Activity [7]: Active
Activity [11]: Weak_effect
Compound: COc1ccc(CN(CC(=O)N[C@@H](CCCNC(=N)N)C(=O)N[C@@H](CCCNC(=N)N)C(=O)N[C@@H](Cc2ccc(O)cc2)C(=O)N[C@@H](Cc2ccc(O)cc2)C(=O)N[C@@H](CO)C(=O)O)C(=O)[C@H](CC(=O)O)NC(=O)[C@H](CCCCN)NC(=O)[C@H](CO)NC(=O)CNC(=O)[C@@H](NC(=O)[C@H](Cc2ccccc2)NC(=O)CN(Cc2ccc(OC)cc2)C(=O)[C@@H](N)CCCCN)[C@@H](C)O)cc1 (H-K[N(4-MeOBn)Gly]FTGSKD[N(4-MeOBn)Gly]RRYYS-OH)
